Measured values taken from ChEMBL document CHEMBL1157242, “Triterpene saponins with gastroprotective effects from tea seed (the seeds of Camellia sinensis)” (2006).
Counter-ions that a name gives are not always drawn.

Columns and labels:
Details in all cases: Gastric mucosa
[1] = test system: Rattus norvegicus; assay: Gastroprotective effect in […] assessed as inhibition of ethanol-induced gastric mucosal lesions at 5 mg/kg, po administered 1 hr prior to ethanol challenge relative to control; format: functional
Outline: (§1)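 Male […] fasted 24-26 h with free access to water, conscious. Given agent orally at 5.0 mL/kg, suspended in 5% acacia or 0.5% CMC-Na. 1 h later, 99.5% ethanol 1.5 mL/rat by orogastric tube. After 1 h, stomach fixed with 1.5% formalin and opened. Lesion index is total lesion length (mm). Inhibition is versus vehicle controls, n = 4-6.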

[2] = test system: Rattus norvegicus; assay: Gastroprotective effect in […] assessed as inhibition of ethanol-induced gastric mucosal lesions at 10 mg/kg, po administered 1 hr prior to ethanol challenge relative to control; format: functional; outline: as §1
[3] = test system: Rattus norvegicus; assay: Gastroprotective effect in […] assessed as inhibition of ethanol-induced gastric mucosal lesions at 20 mg/kg, po administered 1 hr prior to ethanol challenge relative to control; format: functional; outline: as §1
[4] = test system: Rattus norvegicus; assay: Gastroprotective effect in […] assessed as inhibition of ethanol-induced gastric mucosal lesions at 15 mg/kg, po administered 1 hr prior to ethanol challenge relative to control; format: functional; outline: as §1
[5] = test system: Rattus norvegicus; assay: Gastroprotective effect in […] assessed as inhibition of ethanol-induced gastric mucosal lesions at 75 mg/kg, po administered 1 hr prior to ethanol challenge relative to control; format: functional; outline: as §1
[6] = test system: Rattus norvegicus; assay: Gastroprotective effect in […] assessed as inhibition of ethanol-induced gastric mucosal lesions at 300 mg/kg, po administered 1 hr prior to ethanol challenge relative to control; format: functional; outline: as §1
[7] = test system: Rattus norvegicus; assay: Gastroprotective effect in […] assessed as inhibition of ethanol-induced gastric mucosal lesions at 150 mg/kg, po administered 1 hr prior to ethanol challenge relative to control; format: functional; outline: as §1
[8] = test system: Rattus norvegicus; assay: Gastroprotective effect in […] assessed as inhibition of ethanol-induced gastric mucosal lesions at 5 mg/kg, po administered 1 hr prior to ethanol challenge relative to control

`C/C=C(/C)C(=O)O[C@H]1[C@H](O)[C@@]2(COC(C)=O)C(CC1(C)C)C1=CCC3[C@@]4(C)CC[C@H](O[C@@H]5O[C@H](C(=O)O)[C@@H](O)[C@H](O[C@@H]6OC[C@H](O)[C@H](O)[C@H]6O[C@@H]6OC[C@@H](O)[C@H](O)[C@H]6O)[C@H]5O[C@H]5O[C@H](CO)[C@H](O)[C@H](O)[C@H]5O)[C@@](C)(C(=O)OC)C4CC[C@@]3(C)[C@]1(C)C[C@H]2O` (stereo partly drawn) [THEASAPONINS F3] was tested, and the inhibition in vivo at 5 mg/kg [1] was 42.1%.

`C/C=C(/C)C(=O)O[C@H]1[C@H](OC(C)=O)[C@@]2(CO)C(CC1(C)C)C1=CCC3[C@@]4(C)CC[C@H](O[C@@H]5O[C@H](C(=O)O)[C@@H](O)[C@H](O[C@@H]6OC[C@H](O)[C@H](O)[C@H]6O[C@@H]6OC[C@@H](O)[C@H](O)[C@H]6O)[C@H]5O[C@H]5O[C@H](CO)[C@H](O)[C@H](O)[C@H]5O)[C@@](C)(CO)C4CC[C@@]3(C)[C@]1(C)C[C@H]2O` (stereo partly drawn) [ASSAMSAPONINS D] showed an inhibition in vivo at 5 mg/kg [1] of 47.9%.

`COc1ccc2[nH]c([S+]([O-])Cc3ncc(C)c(OC)c3C)nc2c1` (stereo not drawn) [OMEPRAZOLE] was tested, and the inhibition in vivo at 10 mg/kg [2] was 43.1%, the inhibition in vivo at 20 mg/kg [3] was 89.4% and the inhibition in vivo at 15 mg/kg [4] was 82%.

`NC[C@H]1CC[C@H](C(=O)Oc2ccc(CCC(=O)O)cc2)CC1` [CETRAXATE HYDROCHLORIDE] gave an inhibition in vivo at 75 mg/kg [5] of 41.2%, an inhibition in vivo at 300 mg/kg [6] of 79.4% and an inhibition in vivo at 150 mg/kg [7] of 65.6%.

Work on `C/C=C(/C)C(=O)O[C@H]1[C@H](O)[C@@]2(COC(C)=O)C(CC1(C)C)C1=CCC3[C@@]4(C)CC[C@H](O[C@@H]5O[C@H](C(=O)O)[C@@H](O)[C@H](O[C@@H]6OC[C@H](O)[C@H](O)[C@H]6O[C@@H]6OC[C@@H](O)[C@H](O)[C@H]6O)[C@H]5O[C@H]5O[C@H](CO)[C@H](O)[C@H](O)[C@H]5O)[C@@](C)(C=O)C4CC[C@@]3(C)[C@]1(C)C[C@H]2O` (stereo partly drawn) [THEASAPONINS E2] yielded an inhibition in vivo at 5 mg/kg [8] of 77.6%.

`C/C=C(/C)C(=O)O[C@H]1[C@H](OC(C)=O)[C@@]2(CO)C(CC1(C)C)C1=CCC3[C@@]4(C)CC[C@H](O[C@@H]5O[C@H](C(=O)O)[C@@H](O)[C@H](O[C@@H]6OC[C@H](O)[C@H](O)[C@H]6O[C@@H]6OC[C@@H](O)[C@H](O)[C@H]6O)[C@H]5O[C@H]5O[C@H](CO)[C@H](O)[C@H](O)[C@H]5O)[C@@](C)(C=O)C4CC[C@@]3(C)[C@]1(C)C[C@H]2O` (stereo partly drawn) [THEASAPONINS E1] gave an inhibition in vivo at 5 mg/kg [8] of 71.4%.

Molecule `C/C=C(/C)C(=O)O[C@H]1[C@H](O)[C@@]2(CO)C(CC1(C)C)C1=CCC3[C@@]4(C)CC[C@H](O[C@@H]5O[C@H](C(=O)O)[C@@H](O)[C@H](O[C@@H]6OC[C@H](O)[C@H](O)[C@H]6O[C@@H]6OC[C@@H](O)[C@H](O)[C@H]6O)[C@H]5O[C@H]5O[C@H](CO)[C@H](O)[C@H](O)[C@H]5O)[C@@](C)(CO)C4CC[C@@]3(C)[C@]1(C)C[C@H]2O` (stereo partly drawn) [THEASAPONINS A1] has an inhibition in vivo at 5 mg/kg [1] of 37%.

In the case of `C/C=C(/C)C(=O)O[C@H]1CC(C)(C)CC2C3=CCC4[C@@]5(C)CC[C@H](O[C@@H]6O[C@H](C(=O)O)[C@@H](O)[C@H](O[C@@H]7OC[C@H](O)[C@H](O)[C@H]7O[C@@H]7OC[C@@H](O)[C@H](O)[C@H]7O)[C@H]6O[C@H]6O[C@H](CO)[C@H](O)[C@H](O)[C@H]6O)[C@@](C)(C=O)C5CC[C@@]4(C)[C@]3(C)C[C@@H](O)[C@]21CO` (stereo partly drawn) [ASSAMSAPONINS A], the inhibition in vivo at 5 mg/kg [1] was 61%.

`C/C=C(/C)C(=O)O[C@H]1[C@H](O)[C@@]2(COC(C)=O)C(CC1(C)C)C1=CCC3[C@@]4(C)CC[C@H](O[C@@H]5O[C@H](C(=O)O)[C@@H](O)[C@H](O[C@@H]6OC[C@H](O)[C@H](O)[C@H]6O[C@@H]6OC[C@@H](O)[C@H](O)[C@H]6O)[C@H]5O[C@H]5O[C@H](CO)[C@H](O)[C@H](O)[C@H]5O)[C@@](C)(CO)C4CC[C@@]3(C)[C@]1(C)C[C@H]2O` (stereo partly drawn) [THEASAPONINS A2] gave an inhibition in vivo at 5 mg/kg [1] of 54.7%.
